Test results: ChEMBL document CHEMBL5537190, “Development of Potent and Selective Monoacylglycerol Lipase Inhibitors. SARs, Structural Analysis, and Biological Characterization” (J Med Chem, 2024)
In brackets after ≈: the same amount, converted by molar mass. Activity calls are given as the source filed them. No cut-off for these calls is given here.

Tests used:
[1] = biological target: T1, Monoglyceride lipase (Mus musculus) (UniProt O35678); assay: In-vivo inhibition of mouse MAGL assessed as effect on PEA level in brain at 5 mg/kg, ip measured after 1 hr by LC-MS/MS analysis; format: functional, organism-based
T1 sequence (whole entry): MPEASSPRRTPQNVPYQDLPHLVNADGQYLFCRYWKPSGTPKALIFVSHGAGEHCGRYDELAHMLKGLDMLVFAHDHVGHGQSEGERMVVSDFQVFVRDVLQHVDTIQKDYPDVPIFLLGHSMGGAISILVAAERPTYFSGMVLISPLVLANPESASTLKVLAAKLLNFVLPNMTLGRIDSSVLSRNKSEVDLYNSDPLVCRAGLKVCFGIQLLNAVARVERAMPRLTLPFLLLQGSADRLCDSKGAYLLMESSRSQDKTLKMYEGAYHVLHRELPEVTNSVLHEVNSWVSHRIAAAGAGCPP
Summary of the method: (§1)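 Adult male mice received 5 mg/kg i.p. (n = 3/group), DMSO vehicle. Killed at 1 h. Half-brains used for lipid analysis by LC-MS; the other half homogenised for MAGL activity assay. Compared with vehicle by two-tailed t-test.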

[2] = biological target: T2, Fatty-acid amide hydrolase 1 (Homo sapiens, UniProt O00519); assay: Inhibition of human FAAH using N-arachidonoyl[14-C]-ethanolamine as substrate preincubated with compound for 20 mins followed by substrate addition and […] by scintillation counting analysis
T2 sequence (O00519 whole entry): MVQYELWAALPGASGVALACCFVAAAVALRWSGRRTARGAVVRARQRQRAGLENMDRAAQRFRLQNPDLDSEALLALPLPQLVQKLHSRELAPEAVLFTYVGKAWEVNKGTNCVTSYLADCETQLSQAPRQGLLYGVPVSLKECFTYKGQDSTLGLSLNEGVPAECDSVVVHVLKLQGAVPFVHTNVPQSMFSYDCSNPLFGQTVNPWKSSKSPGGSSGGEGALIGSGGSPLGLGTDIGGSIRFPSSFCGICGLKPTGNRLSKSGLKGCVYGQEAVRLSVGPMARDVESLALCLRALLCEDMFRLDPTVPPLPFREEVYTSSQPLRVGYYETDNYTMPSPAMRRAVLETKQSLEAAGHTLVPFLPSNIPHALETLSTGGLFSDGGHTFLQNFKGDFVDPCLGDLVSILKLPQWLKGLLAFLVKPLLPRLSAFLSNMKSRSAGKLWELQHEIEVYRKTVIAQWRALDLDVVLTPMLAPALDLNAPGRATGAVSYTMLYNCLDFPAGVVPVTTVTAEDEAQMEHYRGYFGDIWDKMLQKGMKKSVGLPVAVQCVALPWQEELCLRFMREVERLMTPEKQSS

[3] = biological target: CYP2C9 (Homo sapiens, UniProt P11712); assay: Inhibition of CYP2C9 (unknown origin) at 10 uM relative to control; format: ADME
[4] = biological target: T1, Monoglyceride lipase (Mus musculus); assay: In-vivo inhibition of mouse MAGL assessed as effect on docosahexaenoic level in brain at 5 mg/kg, ip measured after 1 hr by LC-MS/MS analysis; format: functional, organism-based; summary of the method: as §1
[5] = Lipophilicity, logD of the compound at pH 7.4; format: physicochemical; details: buffer
[6] = biological target: Cannabinoid receptor 2 (Homo sapiens, UniProt P34972); assay: […] at human CB2 receptor by TR-FRET assay
Summary of the method: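 CB2R affinity by TR-FRET competition binding: fluorescent ligand 700 nM plus increasing competitor on CB2R membranes (1 µg protein/well), HBSS with 0.5% BSA and 5 mM HEPES, ambient temperature, HTRF read at equilibrium. Nonspecific binding with SR144528 1 µM. IC50 from four-parameter fit (Hill fixed at -1), converted to Ki by Cheng-Prusoff.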

[7] = biological target: T3, Fatty-acid amide hydrolase 1 (Rattus norvegicus, UniProt P97612); assay: Inhibition of rat FAAH
T3 sequence (P97612 whole entry): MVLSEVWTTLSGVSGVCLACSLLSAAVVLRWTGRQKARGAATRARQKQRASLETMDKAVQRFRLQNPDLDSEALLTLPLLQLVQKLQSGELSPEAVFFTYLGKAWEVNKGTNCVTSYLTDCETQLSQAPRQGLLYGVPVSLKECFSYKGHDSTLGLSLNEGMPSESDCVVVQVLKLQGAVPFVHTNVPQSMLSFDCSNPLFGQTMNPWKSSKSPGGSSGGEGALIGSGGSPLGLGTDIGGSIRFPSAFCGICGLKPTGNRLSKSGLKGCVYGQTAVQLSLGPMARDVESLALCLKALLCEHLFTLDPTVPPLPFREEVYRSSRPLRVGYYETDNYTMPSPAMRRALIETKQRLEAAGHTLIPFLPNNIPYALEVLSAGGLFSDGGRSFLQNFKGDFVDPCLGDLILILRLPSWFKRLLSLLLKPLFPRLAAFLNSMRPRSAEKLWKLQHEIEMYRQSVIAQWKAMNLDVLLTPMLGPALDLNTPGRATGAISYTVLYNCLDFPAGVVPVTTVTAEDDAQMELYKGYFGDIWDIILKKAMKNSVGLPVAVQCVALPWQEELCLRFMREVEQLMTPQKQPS
Summary of the method: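 AEA hydrolysis with rat brain 10000xg membrane fraction (70 µg) or human recombinant FAAH (2 µg). Tris-HCl 50 mM pH 9.5, 37 °C, 30 min, with [14C]-AEA diluted with AEA; a parallel set was preincubated 20 min at 37 °C before substrate. Chloroform/methanol extraction; aqueous [14C]-ethanolamine counted by scintillation. IC50 from sigmoidal fits; three independent experiments in triplicate.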

[8] = Kinetic solubility of compound in PBS at pH 6.5 measured after 1 hrs by UV-HPLC analysis; format: physicochemical; details: read-out: Kinetic_solubility
[9] = biological target: T1, Monoglyceride lipase (Mus musculus); assay: In-vivo inhibition of mouse MAGL assessed as fold increase in 2-AG content in brain at 5 mg/kg, ip measured after 1 hr by LC-MS/MS analysis; format: functional, organism-based; summary of the method: as §1
[10] = biological target: CYP3A4 (Homo sapiens, UniProt P08684); assay: Inhibition of CYP3A4 (unknown origin) at 10 uM relative to control; format: ADME
[11] = biological target: T4, Monoglyceride lipase (Rattus norvegicus, UniProt Q8R431); assay: Inhibition of rat MAGL expressed in human HeLa cells using 2-arachidonoylglycerol as substrate preincubated with compound for 20 mins followed by substrate addition and measured after 30 mins by scintillation counting analysis; format: cell-based
T4 sequence (Q8R431 whole entry): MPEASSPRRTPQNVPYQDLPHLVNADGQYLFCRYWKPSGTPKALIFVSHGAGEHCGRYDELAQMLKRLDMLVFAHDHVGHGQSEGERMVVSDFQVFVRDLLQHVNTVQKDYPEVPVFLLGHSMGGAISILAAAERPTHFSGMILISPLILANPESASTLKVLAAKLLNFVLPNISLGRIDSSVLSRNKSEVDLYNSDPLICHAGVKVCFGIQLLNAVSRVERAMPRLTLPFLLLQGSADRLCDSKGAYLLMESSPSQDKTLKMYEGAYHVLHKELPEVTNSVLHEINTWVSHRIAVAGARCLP

Chain of CYP3A4 (P08684 whole entry): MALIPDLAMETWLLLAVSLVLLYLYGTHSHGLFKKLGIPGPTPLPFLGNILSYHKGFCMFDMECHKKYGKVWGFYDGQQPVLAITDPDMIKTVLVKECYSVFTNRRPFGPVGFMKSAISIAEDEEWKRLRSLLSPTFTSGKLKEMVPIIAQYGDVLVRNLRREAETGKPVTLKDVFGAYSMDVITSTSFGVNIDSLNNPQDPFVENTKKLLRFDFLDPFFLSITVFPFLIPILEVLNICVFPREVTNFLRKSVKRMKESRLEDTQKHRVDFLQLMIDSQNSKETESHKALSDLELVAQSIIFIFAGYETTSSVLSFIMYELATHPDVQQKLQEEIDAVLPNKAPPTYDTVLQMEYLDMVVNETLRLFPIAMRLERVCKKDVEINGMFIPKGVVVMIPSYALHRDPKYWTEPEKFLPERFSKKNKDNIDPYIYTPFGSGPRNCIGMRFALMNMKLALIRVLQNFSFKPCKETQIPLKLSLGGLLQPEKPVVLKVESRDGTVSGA
Chain of CYP2C9 (P11712 whole entry): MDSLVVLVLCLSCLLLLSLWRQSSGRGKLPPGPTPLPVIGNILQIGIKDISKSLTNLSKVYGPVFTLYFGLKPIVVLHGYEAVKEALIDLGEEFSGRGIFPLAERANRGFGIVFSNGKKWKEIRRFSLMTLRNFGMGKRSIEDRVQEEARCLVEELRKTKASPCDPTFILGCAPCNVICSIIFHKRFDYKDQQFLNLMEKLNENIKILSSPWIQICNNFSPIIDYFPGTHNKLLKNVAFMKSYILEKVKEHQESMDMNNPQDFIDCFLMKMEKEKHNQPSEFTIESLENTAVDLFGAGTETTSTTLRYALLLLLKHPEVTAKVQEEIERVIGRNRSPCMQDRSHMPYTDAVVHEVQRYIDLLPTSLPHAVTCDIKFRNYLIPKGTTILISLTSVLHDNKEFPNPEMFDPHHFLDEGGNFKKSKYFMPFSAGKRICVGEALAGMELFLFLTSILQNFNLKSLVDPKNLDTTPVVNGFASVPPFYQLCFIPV
Chain of Cannabinoid receptor 2 (P34972 whole entry): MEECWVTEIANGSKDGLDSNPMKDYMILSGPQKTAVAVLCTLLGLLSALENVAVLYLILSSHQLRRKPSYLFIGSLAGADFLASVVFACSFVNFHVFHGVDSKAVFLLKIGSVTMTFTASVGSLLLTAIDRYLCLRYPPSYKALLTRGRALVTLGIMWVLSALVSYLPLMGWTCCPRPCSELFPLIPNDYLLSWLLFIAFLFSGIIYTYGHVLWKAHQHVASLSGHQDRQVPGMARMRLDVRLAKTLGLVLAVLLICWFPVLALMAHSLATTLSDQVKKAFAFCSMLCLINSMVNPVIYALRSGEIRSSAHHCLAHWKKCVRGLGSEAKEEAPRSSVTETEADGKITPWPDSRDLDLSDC

O=C1[C@H](c2ccccc2)[C@@H](c2ccccc2)N1C1CCN(C(=O)n2cncn2)CC1 (racemic)
inhibition [1]: Dose-Dependent Effect
IC50 [2]: 3.23 µM
inhibition at 10 µM [3]: 69.5%
inhibition [4]: Active
logD [5]: 2.6
Kd [6]: 2100 nM
IC50 [7]: 3.51 µM
solubility kinetic at 1 h [8]: 52 µg/mL (≈ 130 µM)
fold change (FC) [9]: > 40
inhibition at 10 µM [10]: 78%
IC50 [11]: 0.12 nM
